The text below walks through data of ChEMBL document CHEMBL3352023, “C-terminal residue optimization and fragment merging: discovery of a potent Peptide-hybrid inhibitor of dengue protease” (ACS Med Chem Lett, 2014).

pIC50: −log10 of the molar value. Activity calls are given as the source filed them. The rule behind the calls is not given here. Square brackets hold non-standard residues; d marks the D form. Peptide text beside a SMILES is read from it. * marks the point of attachment. ξ: configuration not given here. Phe(4-NO2) = N[C@@H](Cc1ccc([N+](=O)[O-])cc1)C(=O)O; Phe(4-CN) = N#Cc1ccc(C[C@H](N)C(=O)O)cc1; 2Pal = N[C@@H](Cc1ccccn1)C(=O)O; 3Pal = N[C@@H](Cc1cccnc1)C(=O)O; Cha = N[C@@H](CC1CCCCC1)C(=O)O; Tle = CC(C)(C)[C@H](N)C(=O)O; ξTic = O=C(O)C1Cc2ccccc2CN1; ξChg = NC(C(=O)O)C1CCCCC1; 3Abz = Nc1cccc(C(=O)O)c1; 4Abz = Nc1ccc(C(=O)O)cc1; 2Abz = Nc1ccccc1C(=O)O; ξPip = O=C(O)C1CCCCN1; Aib = CC(C)(N)C(=O)O; Bz = O=C(c1ccccc1)*; βAla = NCCC(=O)O

Test [1] concerns the target Genome polyprotein (dengue virus type 2, UniProt P12823). Briefly: Inhibition of Dengue virus serotype 2 NS2B-NS3 protease by homogeneous fluorimetric assay.
Test [2] concerns the target Genome polyprotein (dengue virus type 2) (UniProt P12823). In words: Inhibition of Dengue virus serotype 2 NS2B-NS3 protease at 50 uM by homogeneous fluorimetric assay.
The target in test [3] is Prothrombin (Homo sapiens) (UniProt P00734). In words: Inhibition of thrombin (unknown origin) at 25 uM by homogeneous fluorimetric assay.
The target of test [4] is Genome polyprotein (West Nile virus) (UniProt P06935). Briefly: Inhibition of West Nile virus […] NS2B-NS3 protease at 50 uM by homogeneous fluorimetric assay. In outline: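 WNV NS2B-NS3 protease percent inhibition, homogeneous fluorimetric assay: enzyme 150 nM, inhibitor 50 μM, substrate 50 μM (Km = 212 μM); triplicate, SD below 10%.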
Genome polyprotein (West Nile virus), sequence (P06935 whole entry): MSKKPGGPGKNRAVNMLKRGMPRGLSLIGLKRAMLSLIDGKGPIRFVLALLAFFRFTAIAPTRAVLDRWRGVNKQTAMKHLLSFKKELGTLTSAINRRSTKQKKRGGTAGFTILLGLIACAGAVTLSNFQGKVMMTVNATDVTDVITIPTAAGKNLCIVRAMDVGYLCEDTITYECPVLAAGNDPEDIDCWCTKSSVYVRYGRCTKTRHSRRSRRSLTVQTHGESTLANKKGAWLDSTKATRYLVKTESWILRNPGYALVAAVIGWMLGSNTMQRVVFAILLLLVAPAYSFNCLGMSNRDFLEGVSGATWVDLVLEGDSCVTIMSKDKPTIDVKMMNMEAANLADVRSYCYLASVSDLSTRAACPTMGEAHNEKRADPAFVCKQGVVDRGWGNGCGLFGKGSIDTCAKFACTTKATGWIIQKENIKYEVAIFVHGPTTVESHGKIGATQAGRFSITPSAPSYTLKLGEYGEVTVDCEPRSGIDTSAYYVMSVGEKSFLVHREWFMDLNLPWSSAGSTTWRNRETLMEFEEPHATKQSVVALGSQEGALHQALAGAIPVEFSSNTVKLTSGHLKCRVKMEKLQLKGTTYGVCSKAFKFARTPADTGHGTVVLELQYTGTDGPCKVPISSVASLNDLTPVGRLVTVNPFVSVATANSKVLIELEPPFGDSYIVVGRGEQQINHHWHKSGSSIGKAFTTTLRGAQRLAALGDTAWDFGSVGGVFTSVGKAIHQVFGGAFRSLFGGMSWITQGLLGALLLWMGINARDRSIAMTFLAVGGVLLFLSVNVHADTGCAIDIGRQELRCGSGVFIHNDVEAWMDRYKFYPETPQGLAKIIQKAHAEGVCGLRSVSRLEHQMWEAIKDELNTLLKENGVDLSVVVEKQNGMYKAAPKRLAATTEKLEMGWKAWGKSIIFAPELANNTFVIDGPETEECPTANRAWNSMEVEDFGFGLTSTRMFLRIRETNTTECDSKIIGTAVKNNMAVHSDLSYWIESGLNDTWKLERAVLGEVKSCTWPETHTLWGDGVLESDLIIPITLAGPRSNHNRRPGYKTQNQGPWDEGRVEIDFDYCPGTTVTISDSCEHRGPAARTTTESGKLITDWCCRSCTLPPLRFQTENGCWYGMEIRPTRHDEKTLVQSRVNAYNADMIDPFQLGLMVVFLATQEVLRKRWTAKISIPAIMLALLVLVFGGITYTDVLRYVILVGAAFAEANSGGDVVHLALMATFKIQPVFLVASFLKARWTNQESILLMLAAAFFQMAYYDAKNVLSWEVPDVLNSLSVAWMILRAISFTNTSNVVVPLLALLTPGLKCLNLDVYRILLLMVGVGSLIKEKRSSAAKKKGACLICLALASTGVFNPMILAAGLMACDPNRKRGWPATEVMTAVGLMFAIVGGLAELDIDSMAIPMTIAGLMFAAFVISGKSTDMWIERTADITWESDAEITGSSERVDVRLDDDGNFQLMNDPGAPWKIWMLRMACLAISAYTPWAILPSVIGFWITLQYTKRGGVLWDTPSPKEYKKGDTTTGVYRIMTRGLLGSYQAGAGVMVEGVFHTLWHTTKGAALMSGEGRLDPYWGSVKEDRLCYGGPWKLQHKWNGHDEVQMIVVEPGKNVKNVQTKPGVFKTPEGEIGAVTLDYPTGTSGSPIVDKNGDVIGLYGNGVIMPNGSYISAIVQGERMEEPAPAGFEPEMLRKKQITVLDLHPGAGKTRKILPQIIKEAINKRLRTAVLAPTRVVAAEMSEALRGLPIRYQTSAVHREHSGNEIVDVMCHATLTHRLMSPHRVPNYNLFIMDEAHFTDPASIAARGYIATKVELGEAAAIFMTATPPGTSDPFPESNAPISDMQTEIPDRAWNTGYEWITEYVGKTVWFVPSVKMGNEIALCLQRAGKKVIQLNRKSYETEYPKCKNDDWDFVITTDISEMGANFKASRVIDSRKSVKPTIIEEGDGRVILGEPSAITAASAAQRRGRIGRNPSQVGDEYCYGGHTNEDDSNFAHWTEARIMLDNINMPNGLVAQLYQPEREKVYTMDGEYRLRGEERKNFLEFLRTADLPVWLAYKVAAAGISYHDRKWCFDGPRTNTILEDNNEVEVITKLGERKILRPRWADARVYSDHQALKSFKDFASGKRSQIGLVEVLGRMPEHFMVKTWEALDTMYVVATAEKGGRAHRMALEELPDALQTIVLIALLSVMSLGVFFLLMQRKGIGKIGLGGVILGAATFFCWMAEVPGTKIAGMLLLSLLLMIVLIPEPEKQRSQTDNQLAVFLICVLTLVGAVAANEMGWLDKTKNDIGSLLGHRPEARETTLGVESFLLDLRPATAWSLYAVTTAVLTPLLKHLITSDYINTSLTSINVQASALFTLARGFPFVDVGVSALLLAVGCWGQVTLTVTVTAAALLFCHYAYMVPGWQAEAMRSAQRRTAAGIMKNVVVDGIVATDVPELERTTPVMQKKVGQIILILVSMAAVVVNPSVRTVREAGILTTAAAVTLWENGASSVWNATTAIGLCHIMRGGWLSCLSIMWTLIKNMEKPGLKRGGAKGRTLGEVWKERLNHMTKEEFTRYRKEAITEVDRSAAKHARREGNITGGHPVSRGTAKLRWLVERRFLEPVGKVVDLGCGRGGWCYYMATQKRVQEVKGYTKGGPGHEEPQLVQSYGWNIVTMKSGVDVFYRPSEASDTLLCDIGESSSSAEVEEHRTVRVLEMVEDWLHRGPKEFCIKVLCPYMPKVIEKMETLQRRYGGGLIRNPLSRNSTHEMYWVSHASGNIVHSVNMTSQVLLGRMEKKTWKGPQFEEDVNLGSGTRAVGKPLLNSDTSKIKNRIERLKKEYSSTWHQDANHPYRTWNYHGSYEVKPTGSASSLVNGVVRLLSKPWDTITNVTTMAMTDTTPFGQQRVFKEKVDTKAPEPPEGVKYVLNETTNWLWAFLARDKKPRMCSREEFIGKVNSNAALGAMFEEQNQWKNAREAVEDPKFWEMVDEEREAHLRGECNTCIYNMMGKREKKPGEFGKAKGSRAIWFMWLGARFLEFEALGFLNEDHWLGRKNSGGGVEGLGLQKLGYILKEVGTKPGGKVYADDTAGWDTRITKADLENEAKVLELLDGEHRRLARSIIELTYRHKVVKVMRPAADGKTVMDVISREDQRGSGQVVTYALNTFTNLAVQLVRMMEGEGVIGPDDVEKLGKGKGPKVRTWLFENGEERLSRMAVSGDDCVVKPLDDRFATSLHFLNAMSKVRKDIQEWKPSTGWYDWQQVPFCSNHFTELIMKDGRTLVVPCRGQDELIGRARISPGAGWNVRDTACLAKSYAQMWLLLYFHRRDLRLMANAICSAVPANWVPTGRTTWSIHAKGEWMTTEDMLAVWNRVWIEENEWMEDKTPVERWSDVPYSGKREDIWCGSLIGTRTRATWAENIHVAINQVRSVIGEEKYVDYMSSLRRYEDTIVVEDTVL

With `N=C(N)NCCC[C@H](NC(=O)c1ccccc1)C(=O)N[C@@H](CCCCN)C(=O)N[C@@H](CO)C(N)=O` (Bz-Arg-Lys-Ser-NH2), the pIC50 in test [1] is 4.52. For the same compound, the inhibition stood at 57.9% in test [2], 6.2% in test [3] and 21.9% in test [4].
For `N#C/C(=C\c1ccc(C(=O)N[C@@H](CCCNC(=N)N)C(=O)N[C@@H](CCCCN)C(=O)N2Cc3ccccc3CC2C(N)=O)cc1)C(=O)NC1CC1` (stereo not given in full) the same measures were 4.60, 59.2%, “inactive” and 38.3%.
Turning to `CCCC[C@H](NC(=O)[C@H](CCCCN)NC(=O)[C@H](CCCNC(=N)N)NC(=O)c1ccc(/C=C(\C#N)C(=O)NC2CC2)cc1)C(N)=O`, the pIC50 in test [1] is 5.28. The inhibition was 88.5% in test [2] and 28% in test [4].
Regarding `CC(C)(NC(=O)[C@H](CCCCN)NC(=O)[C@H](CCCNC(=N)N)NC(=O)c1ccccc1)C(N)=O` (Bz-Arg-Lys-[Aib]-NH2), the negative-log IC50 (pIC50) in test [1] is 4.33. Besides, the figures for the inhibition in test [2] and in test [4] were 55% and 13.7%, respectively. Besides, the inhibition result in test [3] was “inactive”.
For `CCCC[C@@H](NC(=O)[C@H](CCCCN)NC(=O)[C@H](CCCNC(=N)N)NC(=O)c1ccccc1)C(N)=O`, in that order: 4.85, 72.7%, 16.1% and 4.9%.
For `N=C(N)NCCC[C@H](NC(=O)c1ccccc1)C(=O)N[C@@H](CCCCN)C(=O)Nc1ccccc1C(N)=O` (Bz-Arg-Lys-[2Abz]-NH2) the same measures were 4.80, 62%, 8.7% and 6.4%.
In test [1], `N=C(N)NCCC[C@H](NC(=O)c1ccccc1)C(=O)N[C@@H](CCCCN)C(=O)N[C@@H](CC1CCCCC1)C(N)=O` (Bz-Arg-Lys-[Cha]-NH2) showed a pIC50 of 5.09. Further, the inhibition in test [2] came out at 80%; in test [4], 19.1%. For the same compound, in test [3], the inhibition entry is “inactive”.
For `N=C(N)NCCC[C@H](NC(=O)c1ccccc1)C(=O)N[C@@H](CCCCN)C(=O)N1CCC[C@H]1C(N)=O` (Bz-Arg-Lys-Pro-NH2), in that order: 3.72, 20%, 3.6% and “inactive”.
In turn, `CC(C)(C)[C@H](NC(=O)[C@H](CCCCN)NC(=O)[C@H](CCCNC(=N)N)NC(=O)c1ccccc1)C(N)=O` (Bz-Arg-Lys-[Tle]-NH2) had a pIC50 in test [1] of 3.86. Further, the inhibition in test [2] was 18.8%; in test [4] it was 11.7%. Moreover, the inhibition result in test [3] was “inactive”.
For `N=C(N)NCCC[C@H](NC(=O)c1ccccc1)C(=O)N[C@@H](CCCCN)C(=O)N[C@@H](Cc1ccccc1)C(N)=O` (Bz-Arg-Lys-Phe-NH2), in that order: 4.92, 80.7%, 18.2% and 7.2%.
For `N=C(N)NCCC[C@H](NC(=O)c1ccc(/C=C2\SC(=O)N(C3CCCC3)C2=O)cc1)C(=O)N[C@@H](CCCCN)C(=O)N1Cc2ccccc2CC1C(N)=O` (stereo not given in full) the same measures were 4.98, 85.7%, 49.4% and 7.6%.
For `N=C(N)NCCC[C@H](NC(=O)c1ccccc1)C(=O)N[C@@H](CCCCN)C(=O)N[C@@H](Cc1ccccn1)C(N)=O` (Bz-Arg-Lys-[2Pal]-NH2), the pIC50 in test [1] is 4.35. For the same compound, the inhibition in test [2] was found to be 53%; in test [4], 9.8%. For the same compound, the inhibition entry in test [3] is “inactive”.
For `N=C(N)NCCC[C@H](NC(=O)c1ccccc1)C(=O)N[C@@H](CCCCN)C(=O)NCCC(N)=O` (Bz-Arg-Lys-[βAla]-NH2) the same measures were 3.96, 32.9%, 19.8% and “inactive”.
Turning to `N=C(N)NCCC[C@H](NC(=O)c1ccccc1)C(=O)N[C@@H](CCCCN)C(=O)N[C@@H](Cc1c[nH]c2ccccc12)C(N)=O` (Bz-Arg-Lys-Trp-NH2), the negative-log IC50 (pIC50) in test [1] was 4.75. Moreover, the inhibition came to 74.1% in test [2] and 32.8% in test [4]. In addition, in test [3], the inhibition entry is “inactive”.
For `CSCC[C@H](NC(=O)[C@H](CCCCN)NC(=O)[C@H](CCCNC(=N)N)NC(=O)c1ccccc1)C(N)=O` (Bz-Arg-Lys-Met-NH2), in that order: 4.32, 45%, 11.8% and 6.2%.
As for `CCCC[C@H](NC(=O)[C@H](CCCCN)NC(=O)[C@H](CCCNC(=N)N)NC(=O)c1ccc(/C=C2\SC(=O)N(C3CCCC3)C2=O)cc1)C(N)=O`, in test [1], the pIC50 is 5.60. The inhibition in test [2] is 98.2%; in test [4], 51.8%.
For the compound `N#Cc1ccc(C[C@H](NC(=O)[C@H](CCCCN)NC(=O)[C@H](CCCNC(=N)N)NC(=O)c2ccccc2)C(N)=O)cc1` (Bz-Arg-Lys-[Phe(4-CN)]-NH2), the pIC50 in test [1] is 4.84. In addition, the inhibition in test [2] was 71.7%; in test [4], 15.9%. For the same compound, the inhibition entry in test [3] is “inactive”.
For `N=C(N)NCCC[C@H](NC(=O)c1ccccc1)C(=O)N[C@@H](CCCCN)C(=O)N[C@@H](Cc1ccc(O)cc1)C(N)=O` (Bz-Arg-Lys-Tyr-NH2), in that order: 5.13, 82.3%, 12.9% and 7.9%.
For `CC(C)(C)[C@H](NC(=O)[C@H](CCCCN)NC(=O)[C@H](CCCNC(=N)N)NC(=O)c1ccc(/C=C2\SC(=O)N(C3CCCC3)C2=O)cc1)C(N)=O`, in test [1], the pIC50 is 4.53. Also, the inhibition in test [2] was 60.6%; in test [3] it was 10.2%; in test [4], 28%.
For `N=C(N)NCCC[C@H](NC(=O)c1ccccc1)C(=O)N[C@@H](CCCCN)C(=O)N1CCCCC1C(N)=O` (stereo partly drawn) (Bz-Arg-Lys-[ξPip]-NH2) the same measures were 3.80, 13.7%, “inactive” and 12.1%.
For `C[C@@H](O)[C@H](NC(=O)[C@H](CCCCN)NC(=O)[C@H](CCCNC(=N)N)NC(=O)c1ccccc1)C(N)=O` (Bz-Arg-Lys-Thr-NH2), in that order: 4.01, 32.1%, “inactive” and 16.5%.
In turn, `CCCC[C@H](NC(=O)[C@H](CCCCN)NC(=O)[C@H](CCCNC(=N)N)NC(=O)c1ccccc1)C(N)=O` showed a pIC50 in test [1] of 4.88. For the same compound, the inhibition came out at 68.1% in test [2] and 7.7% in test [4].
With `C[C@H](NC(=O)[C@H](CCCCN)NC(=O)[C@H](CCCNC(=N)N)NC(=O)c1ccccc1)C(N)=O` (Bz-Arg-Lys-Ala-NH2), the pIC50 in test [1] is 4.45. Further, the figures for the inhibition in test [2], in test [3] and in test [4] were 46.6%, 7.2% and 26%, respectively.
For `N=C(N)NCCC[C@H](NC(=O)c1ccccc1)C(=O)N[C@@H](CCCCN)C(=O)N1Cc2ccccc2CC1C(N)=O` (stereo partly drawn) (Bz-Arg-Lys-[ξTic]-NH2), in that order: 4.18, 41.6%, “inactive” and 17.8%.
Turning to `N#C/C(=C\c1ccc(C(=O)N[C@@H](CCCNC(=N)N)C(=O)N[C@@H](CCCCN)C(=O)NC(C(N)=O)c2ccccc2)cc1)C(=O)NC1CC1` (stereo not given in full), the pIC50 in test [1] is 5.89. For the same compound, the inhibition is 98.6% in test [2], 5.6% in test [3] and 90.2% in test [4].
For `N=C(N)NCCC[C@H](NC(=O)c1ccccc1)C(=O)N[C@@H](CCCCN)C(=O)Nc1cccc(C(N)=O)c1` (Bz-Arg-Lys-[3Abz]-NH2), in that order: 4.02, 27%, 5.6% and 23%.
For `N=C(N)NCCC[C@H](NC(=O)c1ccccc1)C(=O)N[C@@H](CCCCN)C(=O)NCC(N)=O` (Bz-Arg-Lys-Gly-NH2) the same measures were 4.68, 70.4%, 3.5% and 44.6%.
In the case of `N=C(N)NCCC[C@H](NC(=O)c1ccccc1)C(=O)N[C@@H](CCCCN)C(=O)N[C@@H](Cc1ccc([N+](=O)[O-])cc1)C(N)=O` (Bz-Arg-Lys-[Phe(4-NO2)]-NH2), the pIC50 in test [1] is 4.76. In addition, the inhibition in test [2] was 66.6%; in test [4] it was 21.3%. Further, the inhibition entry in test [3] was “inactive”.
For `N=C(N)NCCC[C@H](NC(=O)c1ccccc1)C(=O)N[C@@H](CCCCN)C(=O)N[C@@H](Cc1cccnc1)C(N)=O` (Bz-Arg-Lys-[3Pal]-NH2), in that order: 4.52, 61.3%, 12.5% and “inactive”.
For `N=C(N)NCCC[C@H](NC(=O)c1ccccc1)C(=O)N[C@@H](CCCCN)C(=O)NC(C(N)=O)C1CCCCC1` (stereo partly drawn) (Bz-Arg-Lys-[ξChg]-NH2) the same measures were 4.76, 71.7%, 12.1% and “inactive”.
For `N=C(N)NCCC[C@H](NC(=O)c1ccccc1)C(=O)N[C@@H](CCCCN)C(=O)Nc1ccc(C(N)=O)cc1` (Bz-Arg-Lys-[4Abz]-NH2), in that order: 4.04, 27.5%, 17.9% and 9.2%.
`CC[C@H](C)[C@H](NC(=O)[C@H](CCCCN)NC(=O)[C@H](CCCNC(=N)N)NC(=O)c1ccccc1)C(N)=O` (Bz-Arg-Lys-Ile-NH2) showed a pIC50 in test [1] of 4.55. Moreover, the inhibition in test [2] turned out to be 56.6%; in test [3] it was 4.6%; in test [4] it was 14.9%.
